# High-throughput results: PubChem, several laboratories
# Pemphigus Ab inh: inhibitors of pemphigus antibody binding to human desmoglein-3 | P32926 | DSG3-coupled beads, scFv-anti-DSG3-GFP binding, flow cytometry; hits give low values | binding (percent of control), % at 10 µM | 310,000 compounds, 0.48% hits;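 active = binding more than 3 SD below its plate's average and above zero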;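 also: hits lower antibody fragment binding to DSG3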
# MCL1 BIM primary: MCL1-BIM-BH3 interaction inhibition (human) | 320,000 compounds, 0.68% hits | GST-MCL1 / FITC-Bim-BH3 fluorescence polarization | inhibition, % at 10.9 µM | Q07820;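 active = inhibition above the mean inhibition of all tested compounds plus 3 SD, set per campaign, cut at about 40% in these data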;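 also: 0% = DMSO wells and 100% = unlabeled Bim-BH3 peptide control; higher means more loss of mP so more displacement of Bim peptide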
# Target sequence (Q07820 whole entry, looked up): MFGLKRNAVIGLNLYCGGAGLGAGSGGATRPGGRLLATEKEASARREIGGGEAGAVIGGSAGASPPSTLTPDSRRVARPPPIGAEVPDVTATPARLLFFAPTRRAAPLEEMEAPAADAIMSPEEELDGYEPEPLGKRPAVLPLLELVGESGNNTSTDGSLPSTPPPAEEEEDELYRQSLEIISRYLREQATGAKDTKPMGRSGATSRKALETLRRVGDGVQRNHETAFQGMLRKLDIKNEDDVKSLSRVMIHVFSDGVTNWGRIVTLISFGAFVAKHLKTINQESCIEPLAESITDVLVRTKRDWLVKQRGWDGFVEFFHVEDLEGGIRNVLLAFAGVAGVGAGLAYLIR
# T cell HTS: modulates CD8 T cell binding to vesicles | 2C CD8+ T cell-vesicle binding, flow cytometry; hits give low values | response (vesicle binding), % at 7 µM | 330,000 compounds, 0.068% hits | AID 2052;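 active = response, share of CD8 T cells binding vesicles, and their 90th percentile fluorescence all below set limits, cut at about 80% in these data, passing the limit was not always enough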;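 also: values below 100% mean blocked vesicle binding to the CD8+ T cells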
#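 Material: 2C TCR transgenic mouse naive CD8+ T cells, MACS-purified. Also added: QL9-charged Drosophila Ld/ICAM-1/B7-1 vesicles. Timing: binding 1.5 h at 37 °C. Measured by: high-throughput flow cytometry with anti-B7-1 and anti-CD8 staining. Read-out: percent CD8+ FL2 mean versus row control. Controls: Unloaded micro-vesicles (low), QL9 vesicles with 0.7% DMSO (high).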
# Bim-Mcl-1: human Bim-Mcl-1 interaction inhibition. Q07820. Bead-based flow cytometry, Bim peptide-Mcl-1 binding. inhibition, % at 10 µM. 190,000 compounds, 0.1% hits. AID 1009; in the data active = inhibition above about 40%;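 also: 0% = no compound tracer wells and 100% = peptide blocker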
# Mcl1 Noxa PPI: disrupts binding of human Mcl-1 to Noxa peptide; Q07820; TR-FRET Mcl-1/Noxa peptide binding, 2 h; inhibition, % at 21.7 µM; 220,000 compounds, 1.5% hits; AID 1022;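 active = compounds that cut the protein-peptide binding signal by more than 50% relative to plate controls in a single-dose test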;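 also: His-tagged Mcl-1 with rhodamine Noxa BH3 peptide and terbium anti-His antibody; 0% = Mcl-1 plus Noxa peptide wells and 100% = peptide-only wells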
# Mcl1 Bid PPI: disrupts binding of human Mcl-1 to Bid peptide; Q07820; TR-FRET Mcl-1/Bid-Dy647 peptide binding, 1536-well; inhibition, % at 21.7 µM; 220,000 compounds, 0.97% hits; AID 1021;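 active = compounds that cut the binding signal by more than half at the single screening dose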;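 also: His-tagged Mcl-1 with europium anti-His antibody binding Bid BH3 peptide; 0% = Mcl-1 plus peptide wells and 100% = peptide-only wells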
# Bcl-xL conf: Bcl-xL (human) inhibition, MCL1 counter-screen confirmation. shares compounds with MCL1 BIM primary. 1,700 compounds, 54% hits. GST-Bcl-xL / FITC-Bim BH3 peptide FP binding. inhibition, % at 10.9 µM. AID 2166;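 active = inhibition above a cutoff equal to the mean inhibition of all tested compounds plus 3 SD, cut at about 30% in these data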;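 also: 0% = DMSO wells and 100% = unlabeled Bim BH3 control peptide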
# Target sequence (Q07817 whole entry, looked up): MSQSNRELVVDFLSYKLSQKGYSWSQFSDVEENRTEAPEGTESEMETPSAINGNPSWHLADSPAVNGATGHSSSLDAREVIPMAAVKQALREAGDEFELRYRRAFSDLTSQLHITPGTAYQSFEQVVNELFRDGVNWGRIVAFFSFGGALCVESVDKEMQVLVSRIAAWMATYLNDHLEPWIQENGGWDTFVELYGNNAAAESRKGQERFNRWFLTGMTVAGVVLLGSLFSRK
# MCL1 BIM confirm: confirmation of human MCL1 and BIM-BH3 interaction inhibitors; shares compounds with MCL1 BIM primary; GST-MCL1 / FITC-Bim-BH3 fluorescence polarization; inhibition, % at 10.9 µM; 1,700 compounds, 61% hits;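 active = inhibition above the average of all tested compounds plus 3 SD, cut at about 40% in these data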;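 also: 0% = DMSO wells and 100% = unlabeled Bim-BH3 control peptide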
# Active calls of the source: *; i = inactive; . = no result shown; + = active, no number. Compounds with a hit are over-represented: about 2.3% of the library has one in this group of screens.
SMILES,Pemphigus Ab inh,MCL1 BIM primary,T cell HTS,Bim-Mcl-1,Mcl1 Noxa PPI,Mcl1 Bid PPI,Bcl-xL conf,MCL1 BIM confirm
CC(=O)c1cccc(NC(=O)CCn2c(=O)oc3ccccc32)c1,.,-8,150,.,.,.,.,.
Cn1cc(Cl)c(C(=O)Nc2nc3ccc(Cl)cc3s2)n1,107,7,424,0,-24,-10,.,.
COC(=O)CCC(=O)OC1(C)C(=O)C2=COC(c3ccc(OC)cc3)=CC2=C(Br)C1=O (stereo not given),.,56*,497,.,50*,-41,32*,57*
c1ccc(N=NC2=NN(c3ccccc3)CS2)cc1,94,.,.,.,.,.,.,.
Cc1cc(OCC(=O)N(Cc2ccccc2)C2CCS(=O)(=O)C2)ccc1Cl (stereo not given),85,-3,371,.,.,.,.,.
Cn1nc(-c2ccc(Cl)cc2)nc2c(=O)n(C)c(=O)nc1-2,.,96*,683,-3,4,1,94*,121*
Cc1noc(C)c1C(=O)Nc1cccc2ncccc12,127,-9,222,.,.,.,.,.
CC(C)c1cc(Nc2cccc(O)c2)cc(C(C)C)c1O,.,146*,284,.,.,.,18,15
Cc1cc2nnc(SCC(=O)NC3CCCCC3)n2c(N)n1,101,-5,543,.,.,.,.,.
COC(=O)C1=C(C(=O)OC)C(c2ccccc2O)c2sc(=O)[nH]c2S1 (stereo not given),100,54*,209,7,56*,-9,22,54*
C=CCNS(=O)(=O)c1cccc2cc(C(=O)O)c(O)cc12,.,97*,200,1,9,-7,30,39
O=S(=O)(c1c(F)cccc1F)N(CCc1ccc(F)cc1)C[C@@H](O)COCc1ccccc1,105,.,.,.,.,.,.,.
CCOC(=O)c1cc(-c2ccc(F)cc2)n(CC(=O)N2CCCC2)c1C,104,0,209,1,13,-45,.,.
CCCSc1nc2sc3c(c2c(=O)[nH]1)CCN(Cc1ccccc1)C3,.,-1,135,-1,30,-29,.,.
O=C(O)C1Nc2c(Cl)cc(Cl)c(Cl)c2C2C=CCC12 (stereo not given),96,103*,172,.,.,.,123*,168*
COc1ccc(OC)c2nc3c(cc12)CCC3,94,53*,526,.,.,.,10,5
O=C1CCCC2=C1C(c1ccc(O)c(O)c1)Nc1ccc3ccccc3c12 (stereo not given),95,40,550,.,.,.,.,.
O=C(Cc1ccccc1)NNc1c2ccccc2nc2ccccc12,101,4,171,-1,5,-45,.,.
Cc1noc(NS(=O)(=O)c2ccc(NC(=O)C(F)(F)C(F)(F)C(F)(F)F)cc2)c1C,102,3,359,.,.,.,.,.
C[C@@H]1CN([C@@H](C)CO)C(=O)CCCn2nncc2CO[C@@H]1CN(C)S(=O)(=O)c1ccc(F)cc1,106,.,.,.,.,.,.,.
COc1ccccc1C(=O)OCCc1ccccc1,129,.,.,.,.,.,.,.
CCOC(=O)c1c(NC(=O)c2ccncc2)sc(C)c1C,100,12,608,0,11,-3,.,.
Cc1cc(-c2nc3c4c5c(sc4[nH]c(=O)n3n2)CCC5)c(C)o1,70,76*,259,1,101*,73*,28,70*
CCc1ccc(C(C#N)=CC=Cc2ccccc2)cc1,105,.,.,.,.,.,.,.
COc1ccc(C(CNC(=O)Nc2ccccc2)N2CCN(C)CC2)cc1 (stereo not given),.,46*,214,.,.,.,7,13
SMILES,Pemphigus Ab inh,MCL1 BIM primary,T cell HTS,Bim-Mcl-1,Mcl1 Noxa PPI,Mcl1 Bid PPI,Bcl-xL conf,MCL1 BIM confirm
O=C(NCCOc1ccc(Cl)cc1)c1cccc(S(=O)(=O)N2CCCC2)c1,.,9,338,.,.,.,.,.
COc1ccc(S(=O)(=O)Nc2ccc(O)c(Sc3ncn[nH]3)c2)cc1,89,12,330,-2,31,-34,.,.
CCCn1c(/N=C/c2c[nH]c3ccccc23)nc2ccccc21,103,83*,i,0,17,18,10,4
O=C1c2cccc3cccc(c23)C(=O)N1c1ccc(O)cc1,125,5,179,.,.,.,.,.
CC(C)C(C(=O)O)N1C(=O)/C(=C/C=C/c2ccco2)SC1=S (stereo not given),76*,95*,491,0,102*,98*,32*,37
COc1ccc(NS(=O)(=O)c2cccc(C(=O)Nc3cccc(C(=O)O)c3)c2)cc1,118,68*,180,.,.,.,-1,-2
CC(COc1ccc(C(C)C)cc1)NC(=O)c1ccc(Br)o1 (stereo not given),.,0,127,.,.,.,.,.
COc1ccc(OC)c(NC(=O)COC(=O)c2ccc(S(=O)(=O)N3CCCCC3)cc2)c1,102,.,.,.,.,.,.,.
CC[C@]12c3[nH]c4ccc(Cl)cc4c3CCN1C(=O)[C@@H](CC(=O)NC/C=C(\C)CCC=C(C)C)C[C@@H]2C(=O)N1CCN(C(=O)c2ccco2)CC1,91,.,.,.,.,.,.,.
O=C1CC(c2ccc3ccccc3c2)NN1 (stereo not given),96,42*,445,.,.,.,11,36
CC1CCCCN1C(=O)CSc1nnc(-c2cccnc2)o1 (stereo not given),.,-6,414,.,.,.,.,.
CCOC(=O)C1=C(O)/C(=C/c2cn(CC(=O)NCC3CCCO3)c3ccccc23)SC1=Nc1ccc(C)cc1 (stereo not given),.,77*,222,.,.,.,109*,109*
COc1cc(N/C(N)=N/c2nc(C)cc(C)n2)cc(OC)c1,100,-3,280,.,.,.,.,.
CCCCN(C(=O)c1cccc(-n2cccc2)c1)c1c(N)n(Cc2ccccc2)c(=O)[nH]c1=O,107,78*,202,.,.,.,-7,30
Cc1ccc(C)n1-c1ccc(C(=O)O)cc1,.,45*,293,-3,62*,-48,21,41*
NC(=O)c1sc2nc(-c3ccccc3)ccc2c1N,113,7,234,.,.,.,.,.
CCOC(=O)C1Nc2ccc(Br)cc2C2C=CCC12 (stereo not given),107,44*,240,.,.,.,9,9
COc1cc(/C=C/C(=O)CC(=O)/C=C/c2ccc(O)c(OC)c2)ccc1O,125,57*,0,12,51*,1,5,-24
O=C(C1=C(O)C(=O)N(c2nc3ccc(Cl)cc3s2)C1c1ccco1)c1ccco1 (stereo not given),.,57*,888,.,.,.,26,48*
O=S(=O)(c1cc(O)ccc1O)c1cccc2c(S(=O)(=O)c3cc(O)ccc3O)cccc12,86,46*,736,.,.,.,24,52*
CC1=Nc2ccccc2/C1=C\c1nc(-c2ccc(F)cc2)oc1O,103,+,i,-2,2,-22,92*,141*
